# Active and inactive are the calls of the source. No cut-off for these calls is given here.
# Key:
# Mus musculus [1] = assay: Inhibition of LPS-stimulated IL-6 production in CSF-1 primed mouse at 40 mg/kg, po administered 4.5 hr before LPS challenge and CSF-1 priming measured […] after LPS challenge; assay type: functional
# Macrophage [2] = assay: Effect on LPS-induced PGE2 production in CSF-1-stimulated human macrophages at 0.03906 to 20 uM preincubated for 30 mins before LPS stimulation measured after 20 hrs by ELISA; assay type: functional, cell-based
# [3] = Cmax in mouse at 20 mg/kg, po; assay type: ADME, organism-based; design: dose 20 mg/kg, route oral; settings: in vivo
# Procedure, shortened: (§1)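 Female mice given single oral doses (20 or 80 mg/kg) in 0.5% HPMC/0.1% Tween 80. Three mice killed with CO2 per time point; plasma extracted with isopropyl alcohol/acetonitrile, then vortexed, sonicated and centrifuged. Quantified by LC/MS (APCI positive mode, multiple-reaction monitoring) against a standard curve prepared in plasma.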
# Macrophage [4] = assay: Effect on LPS-induced IL-6 production in CSF-1-stimulated human macrophages at 0.03906 to 20 uM preincubated for 30 mins before LPS stimulation measured after 20 hrs by ELISA; assay type: functional, cell-based
# [5] = Cmax in mouse at 80 mg/kg, po; assay type: ADME, organism-based; design: dose 80 mg/kg, route oral; settings: in vivo; procedure, shortened: as §1
# HUVEC [6] = assay: Growth inhibition of bFGF-stimulated HUVEC after 3 days by spectrophotometry; assay type: cell-based; settings: Homo sapiens, 72 h
# Procedure, shortened: (§2)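 Cells cultured so that added serum or growth factor gave linear growth. Compound tested as a 10- to 12-point dose-response with a top concentration of 20 μM.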
# Osteoclast [7] = assay: Inhibition of human osteoclast attachment to plastic surface assessed cells per cm2 of plastic at 1 uM after 3 days by immunocytochemistry (reference value: 9723 +/- 1380 cells/cm2 of plastic); assay type: functional
# Procedure, shortened: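 Human PBMCs from a healthy volunteer (5 × 10^5 cells in MEM/10% FCS) were seeded on plastic coverslips with RANKL and CSF-1 (30 ng/ml each) for 10 days, with medium changed every 3 days. Compound was added on day 10 (0.1% DMSO final). On day 13, total cells on the coverslips were counted by immunocytochemistry. Data are mean ± SEM.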
# [8] = Protein binding in cell-culture media with human plasma at 3 uM; assay type: ADME, cell-free; settings: read-out: PB (converted)
# Procedure, shortened: (§3)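 Compound at 3 μM was added to triplicate samples and incubated 1 h at 37°C. Samples were centrifuged through a 30,000-MW filter (1,500 × g, 15 min, 4°C). Percent bound was calculated from compound concentrations in the filtrate and retentate.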
# Macrophage [9] = assay: Effect on LPS-induced TNF production in CSF-1-stimulated human macrophages at 0.03906 to 20 uM preincubated for 30 mins before LPS stimulation measured after 20 hrs by ELISA; assay type: functional, cell-based
# Osteoclast [10] = assay: Inhibition of human osteoclast degradation of bone assessed as reduction in 23C6(+) cells with more than 3 nuclei per cm2 of bone at 1 uM after 3 days by immunocytochemistry (reference value: 854 +/- 122 cells/cm2 of bone); assay type: functional
# [11] = target: Protein kinase C beta type (Homo sapiens, UniProt P05771); assay: Inhibition of human PKCb1 catalytic domain after by scintillation counting
# Sequence of Protein kinase C beta type (P05771 whole entry, the tested form may be a part): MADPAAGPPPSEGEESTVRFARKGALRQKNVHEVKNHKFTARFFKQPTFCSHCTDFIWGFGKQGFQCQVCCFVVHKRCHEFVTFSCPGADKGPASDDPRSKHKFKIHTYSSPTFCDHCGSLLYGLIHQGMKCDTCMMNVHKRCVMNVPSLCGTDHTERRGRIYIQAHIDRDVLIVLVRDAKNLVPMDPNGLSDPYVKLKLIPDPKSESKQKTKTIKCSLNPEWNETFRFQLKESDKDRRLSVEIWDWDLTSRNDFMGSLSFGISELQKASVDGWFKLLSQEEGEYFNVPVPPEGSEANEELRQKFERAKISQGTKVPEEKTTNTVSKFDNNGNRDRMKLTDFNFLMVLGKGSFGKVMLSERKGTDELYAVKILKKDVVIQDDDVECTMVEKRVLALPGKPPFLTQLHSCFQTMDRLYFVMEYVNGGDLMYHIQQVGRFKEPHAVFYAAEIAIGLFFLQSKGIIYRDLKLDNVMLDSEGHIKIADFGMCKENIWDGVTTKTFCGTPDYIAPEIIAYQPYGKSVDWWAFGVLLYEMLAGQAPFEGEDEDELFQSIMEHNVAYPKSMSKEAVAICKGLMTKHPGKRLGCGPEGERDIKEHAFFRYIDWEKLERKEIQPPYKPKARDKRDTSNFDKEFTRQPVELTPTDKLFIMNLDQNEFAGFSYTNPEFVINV
# Procedure, shortened: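 Catalytic domains of the human kinases were expressed, isolated and assayed with ATP and the appropriate substrate. Compound was tested as a 10- to 12-point dose-response up to a maximal 20 μM.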
# Osteoclast [12] = assay: Inhibition of human osteoclast degradation of bone assessed as reduction in actin ring formation per cm2 of bone at 1 uM after 3 days by immunocytochemistry (reference value: 1546 +/- 232 /cm2 of bone); assay type: functional
# NFS-60 = assay: Antitumor activity in mouse M-NFS-60 cells allografted in po dosed CD-1 nude mouse assessed as inhibition of tumor cell growth in peritoneal cavity compound starting 1 hr before challenge twice a day for 4 days measured after 4 days; assay type: functional, organism-based
# Procedure, shortened: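 CD-1 nude female mice (22-26 g); 1 × 10^7 M-NFS-60 cells in PBS injected i.p. Oral dosing b.i.d. at 20 and 80 mg/kg as a suspension in 0.5% hydroxypropylmethylcellulose/0.1% Tween 80 (0.2 ml per mouse), starting 1 h before cell injection. Peritoneal cells recovered by cold PBS-heparin lavage on day 4 and counted by hemocytometer after crystal violet dilution. Mean ± SEM; Dunnett's test.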
# Mus musculus [13] = assay: Inhibition of LPS-stimulated TNF production in CSF-1 primed mouse at 20 to 80 mg/kg, po administered 4.5 hr before LPS challenge and CSF-1 priming measured […] after LPS challenge; assay type: functional, organism-based
# Mus musculus [14] = assay: Inhibition of LPS-stimulated TNF production in CSF-1 primed mouse at 40 mg/kg, po administered 4.5 hr before LPS challenge and CSF-1 priming measured […] after LPS challenge; assay type: functional
# [15] = Growth inhibition of serum-stimulated human MDA231 cells after 3 days by spectrophotometry; assay type: functional, cell-based; settings: MDA-MB-231, 72 h; procedure, shortened: as §2
# PBMC [16] = assay: Effect on LPS-induced IL-6 production in human PBMC at 0.03906 to 20 uM preincubated for 30 mins before LPS stimulation measured after 20 hrs by ELISA; assay type: functional, cell-based
# Monocyte = assay: Inhibition of CSF-1-stimulated growth of freshly isolated human monocytes at 1 uM preincubated for 30 mins before inducer addition measured after 5 days by WST-1 method; assay type: functional; settings: read-out: GI
# A549 = assay: Growth inhibition of serum-stimulated human A549 cells after 3 days by spectrophotometry; assay type: functional, cell-based; settings: A549, 72 h; procedure, shortened: as §2
# PBMC [17] = assay: Effect on LPS-induced PGE2 production in human PBMC at 0.03906 to 20 uM preincubated for 30 mins before LPS stimulation measured after 20 hrs by ELISA; assay type: functional, cell-based
# [18] = Inhibition of PTH-induced Wistar rat fetal long bone degradation assessed as labeled 45Ca release in to media at 0.1 to 0.3 uM after 48 hrs by liquid scintillation spectrometry; assay type: functional
# Procedure, shortened: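 Fetal rat long bones preloaded with 45CaCl2 and incubated for 24 h. PTH and compound then added; release of labelled calcium into the medium measured 48 h later.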
# Mus musculus [19] = assay: Inhibition of thioglycolate-induced macrophage influx into peritoneal cavity in mouse at 20 mg/kg, po BID administered 7 days before and 4 days after thioglycolate challenge; assay type: functional
# Procedure, shortened: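 Female C3H/HEN mice (22-26 g) were dosed orally with compound suspended in 0.5% hydroxypropylmethylcellulose/0.1% Tween 80 (0.2 ml per mouse). Thioglycolate (1.5 ml) was injected i.p. on day 0. On day 4, the peritoneum was lavaged with 5 ml cold PBS containing 40 units/ml heparin, and cells were counted by hemocytometer in 0.1% crystal violet. Data are mean ± SEM; Dunnett's test.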
# Osteoclast [20] = assay: Inhibition of human osteoclast degradation of bone assessed as reduction in actin ring formation per cm2 of bone at 10 uM […] by immunocytochemistry (reference value: 1546 +/- 232 /cm2 of bone)
# [21] = Protein binding in cell-culture media with mouse plasma at 3 uM; assay type: ADME, cell-free; settings: read-out: PB (converted); procedure, shortened: as §3
# Mus musculus [22] = assay: Inhibition of LPS-stimulated TNF production in CSF-1 primed mouse at 40 mg/kg, po administered 0.5 hr before LPS challenge post CSF-1 priming measured […] after LPS challenge; assay type: functional
# HUVEC [23] = assay: Growth inhibition of VEGF-stimulated HUVEC after 3 days by spectrophotometry; assay type: cell-based; settings: Homo sapiens, 72 h; procedure, shortened: as §2
# [24] = Protein binding in cell-culture media with 10% fetal calf serum at 3 uM; assay type: ADME, cell-free, Bos taurus; settings: cattle, read-out: PB (converted); procedure, shortened: as §3
smiles,measurement,setting,value
COc1ccc(COc2ccc(Cc3cnc(N)nc3N)cc2OC)cc1 [GW632580X],inhibition in vivo at 40 mg/kg,Mus musculus [1],49%
same,Activity,Macrophage [2],inactive
same,Cmax,[3],1.4 µM
same,Activity,Macrophage [4],inactive
same,Cmax,[5],5.6 µM
same,IC50,HUVEC [6],> 10 µM
same,Activity,Osteoclast [7],2984 /cm2
same,fraction unbound at 3 µM,[8],0.02
same,Activity,Macrophage [9],inactive
same,Activity,Osteoclast [10],244 /cm2
same,IC50,[11],> 13 µM
same,Activity,Osteoclast [12],479 /cm2
same,growth inhibition (GI),NFS-60,Dose-dependent effect
same,inhibition,Mus musculus [13],Active
same,inhibition in vivo at 40 mg/kg,Mus musculus [14],58%
same,IC50,[15],> 30 µM
same,Activity,PBMC [16],inactive
same,inhibition of growth at 1 µM,Monocyte,100%
same,IC50,A549,> 30 µM
same,Activity,PBMC [17],inactive
same,inhibition (INH),[18],30%
same,inhibition in vivo at 20 mg/kg,Mus musculus [19],8%
same,Activity,Osteoclast [20],0 /cm2
same,fraction unbound at 3 µM,[21],0.07
same,inhibition in vivo at 40 mg/kg,Mus musculus [22],63%
same,IC50,HUVEC [23],12 µM
same,fraction unbound at 3 µM,[24],0.76

# From ChEMBL document CHEMBL1955811, “Inhibition of colony-stimulating-factor-1 signaling in vivo with the orally bioavailable cFMS kinase inhibitor GW2580” (Proc Natl Acad Sci U S A, 2005)
